Measurements: ChEMBL document CHEMBL1152877, “Studies on depigmenting activities of dihydroxyl benzamide derivatives containing adamantane moiety” (Bioorg Med Chem Lett, 2009)

What was measured:
Tyrosinase = target: T1, Tyrosinase (Agaricus bisporus, UniProt O42713); test: Inhibition of mushroom tyrosinase activity after 20 mins
T1 sequence (O42713 whole entry): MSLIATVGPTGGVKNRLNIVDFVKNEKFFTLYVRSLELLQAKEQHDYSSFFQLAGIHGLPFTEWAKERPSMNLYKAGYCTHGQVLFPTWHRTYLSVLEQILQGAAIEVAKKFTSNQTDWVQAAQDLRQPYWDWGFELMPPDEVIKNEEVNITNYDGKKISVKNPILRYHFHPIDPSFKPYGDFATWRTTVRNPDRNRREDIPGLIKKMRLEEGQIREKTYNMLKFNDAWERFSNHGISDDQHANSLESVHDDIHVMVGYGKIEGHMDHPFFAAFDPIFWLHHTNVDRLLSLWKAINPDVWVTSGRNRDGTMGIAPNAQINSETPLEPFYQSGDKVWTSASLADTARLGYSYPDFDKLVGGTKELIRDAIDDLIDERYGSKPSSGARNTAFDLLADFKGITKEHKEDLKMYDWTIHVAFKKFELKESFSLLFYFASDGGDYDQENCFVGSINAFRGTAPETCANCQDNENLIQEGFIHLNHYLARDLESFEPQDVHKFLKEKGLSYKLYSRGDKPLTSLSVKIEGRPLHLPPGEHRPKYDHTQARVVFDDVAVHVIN
Procedure, shortened: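 Mushroom tyrosinase (2100 U/ml stock in 0.05 M phosphate pH 6.5) with 1.5 mM tyrosine stock in 0.1 M phosphate buffer pH 6.5; incubated 20 min at 37 °C, read on microplate reader. IC50 = concentration inhibiting 50% of enzyme activity, from logarithmic concentration-inhibition curves, mean of three experiments.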

[1] = Cytotoxicity against C57BL/6J mouse Melan-a cells assessed as cell survival at 10 uM by modified crystal violet assay
Melan-a = test: Inhibition of melanin formation in C57BL/6J mouse Melan-a cells; assay type: functional, cell-based
Procedure, shortened: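 Murine melan-a melanocytes (C57BL/6J origin) seeded at 2 × 10⁵ cells/ml, compounds added in triplicate; medium changed daily, 4 d culture. Cells lysed in 1 N NaOH, relative melanin read at 400 nm. IC50 from logarithmic concentration-inhibition curves, means of three experiments. Viability by crystal violet (0.1% in 10% ethanol, 5 min RT; extracted with 95% ethanol 10 min).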

[2] = Cytotoxicity against C57BL/6J mouse Melan-a cells assessed as cell survival at 30 uM by modified crystal violet assay; assay type: cell-based; conditions: read-out: Survival
Procedure, shortened: (§1)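 Murine melan-a melanocytes (from C57BL/6 J mice) seeded at 2 × 10⁵ cells/ml, compound added in triplicate; medium changed daily over 4 d culture. Viability by modified crystal violet: PBS wash, 0.1% crystal violet in 10% ethanol 5 min at room temperature, four distilled-water rinses, retained dye extracted with 95% ethanol 10 min at room temperature. Reported as % survival at the stated concentration.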

[3] = Cytotoxicity against C57BL/6J mouse Melan-a cells assessed as cell survival at 80 uM by modified crystal violet assay; assay type: cell-based; conditions: read-out: Survival; procedure, shortened: as §1
[4] = Cytotoxicity against C57BL/6J mouse Melan-a cells assessed as cell survival at 20 uM by modified crystal violet assay; assay type: cell-based; conditions: read-out: Survival; procedure, shortened: as §1
[5] = Cytotoxicity against C57BL/6J mouse Melan-a cells assessed as cell survival at 50 uM by modified crystal violet assay; assay type: cell-based; conditions: read-out: Survival; procedure, shortened: as §1

Oc1ccc(O)cc1 [HYDROQUINONE]
IC50 (Tyrosinase): 9.81 µM | viability at 10 µM [1]: 87.3% | IC50 (Melan-a): 3.97 µM

O=C(NC12CC3CC(CC(C3)C1)C2)c1ccc(O)c(O)c1
IC50 (Tyrosinase): > 200 µM | IC50 (Melan-a): 1.25 µM | viability at 30 µM [2]: 95.2%

O=C(NC12CC3CC(CC(C3)C1)C2)c1cc(O)cc(O)c1
IC50 (Tyrosinase): > 200 µM | IC50 (Melan-a): 12.5 µM | viability at 30 µM [2]: 91.3%

CCCCc1ccc(O)cc1O [RUCINOL]
IC50 (Tyrosinase): 0.15 µM | viability at 80 µM [3]: 98.2% | IC50 (Melan-a): 21.6 µM

O=C(NC12CC3CC(CC(C3)C1)C2)c1cc(O)ccc1O
viability at 20 µM [4]: 99.1% | IC50 (Tyrosinase): > 200 µM | IC50 (Melan-a): 9.82 µM

O=C(NC12CC3CC(CC(C3)C1)C2)c1cccc(O)c1O
viability at 20 µM [4]: 96.2% | IC50 (Tyrosinase): > 200 µM | IC50 (Melan-a): 0.73 µM

Oc1ccc(C23CC4CC(CC(C4)C2)C3)c(O)c1
viability at 20 µM [4]: 91.7% | IC50 (Tyrosinase): 0.9 µM | IC50 (Melan-a): 8.82 µM

O=C(NC12CC3CC(CC(C3)C1)C2)c1ccc(O)cc1O
IC50 (Tyrosinase): > 200 µM | IC50 (Melan-a): 34.1 µM | viability at 50 µM [5]: 99.2%
